Screens as filed in PubChem BioAssay.
SENP1 inh – SENP1 (human) catalytic domain inhibition; Q9P0U3; recombinant SENP1 catalytic domain, CyPet-SUMO1-YPet FRET cleavage; AID 624204; inhibition, % at 10 µM; 0.21% of 360,000 active;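 active means inhibition at least 30% at 10 µM, raw YFP signal under a set limit, fluorescence ratio 0.5 to 1.5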;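 further: 0% = enzyme with DMSO and 100% = no enzyme wells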
Target sequence (Q9P0U3 419-644 limits assumed): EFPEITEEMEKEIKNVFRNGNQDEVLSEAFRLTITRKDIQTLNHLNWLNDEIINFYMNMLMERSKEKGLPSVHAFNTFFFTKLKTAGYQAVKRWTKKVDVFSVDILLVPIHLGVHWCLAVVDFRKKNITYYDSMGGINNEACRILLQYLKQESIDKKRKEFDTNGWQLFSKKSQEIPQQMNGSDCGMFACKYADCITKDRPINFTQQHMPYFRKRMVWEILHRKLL
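Material – human SENP1 catalytic domain · Input – SENP1 enzyme, 20 pM final · Compound dosing – single concentration of 10 µM compound, 0.5% DMSO final · Timing – enzyme reaction for 50 min at room temperature, dark · Measured by – FRET fluorescence in CFP and YFP emission channels · Control set – no-enzyme wells low, DMSO-plus-enzyme wells high control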
SENP6 inh – inhibitors of human SENP6 protease; Q9GZR1; Recombinant SENP6 catalytic domain, aminoluciferin luminescence; inhibition, % at 10 µM; 1.8% of 330,000 active; AID 2599;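 active means inhibition above about 50% at the single tested dose, limit read from the data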;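 further: plate controls were DMSO wells with enzyme for no effect and DMSO wells lacking enzyme for full effect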
HSP90 refold inh – blocks HSP90-mediated luciferase refolding in reticulocyte lysate; inhibition, % at 5.6 µM; 0.91% of 290,000 active; Rabbit reticulocyte lysate, luciferase refolding luminescence, 3 h; AID 1789;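 active means inhibition above the screen-wide mean plus 3 SD, computed separately per campaign, cut at about 16% in these data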;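 further: 0% = DMSO wells and 100% = 60 µM geldanamycin wells; inhibitors lower the luminescence because luciferase stays unfolded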
SENP8 block-1 – SENP8 protease inhibition; Q96LD8; purified SENP8, Z-RLRGG-aminoluciferin cleavage, luminescence; inhibition, % at 10 µM; 1.2% of 330,000 active; in the data active means inhibition above about 50%
SENP7 inh – SENP7 protease inhibition; Q9BQF6; 1.5% of 330,000 active; AID 434973; inhibition, % at 5 µM; recombinant SENP7, Z-RLRGG-aminoluciferin luminescence, 40 min;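 active means inhibition above about 50% at the single test dose, limit read from the data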;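 further: plate controls were DMSO with enzyme for no effect and no enzyme buffer wells for full effect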
Target sequence (Q9BQF6 706-1050 limits assumed): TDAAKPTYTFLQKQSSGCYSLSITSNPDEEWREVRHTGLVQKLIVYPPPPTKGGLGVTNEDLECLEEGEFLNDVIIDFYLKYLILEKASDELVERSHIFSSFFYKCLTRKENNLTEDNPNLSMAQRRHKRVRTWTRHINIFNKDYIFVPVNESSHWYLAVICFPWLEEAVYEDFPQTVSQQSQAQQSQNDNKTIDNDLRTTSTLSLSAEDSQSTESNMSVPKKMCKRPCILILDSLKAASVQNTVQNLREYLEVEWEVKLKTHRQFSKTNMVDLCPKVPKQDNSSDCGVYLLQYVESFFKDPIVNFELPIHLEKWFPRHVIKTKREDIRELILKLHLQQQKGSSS
SENP8 block-2 – inhibitors of human SENP8 protease; 0.64% of 360,000 active; Q96LD8; inhibition, % at 20 µM; recombinant SENP8, Nedd8 substrate fluorescence; in the data active means inhibition mostly above about 40%, no sharp cut-off; inactive means mostly below about 27%
HSP90 confirm – confirmation of HSP90 inhibitors; shares compounds with HSP90 refold inh; rabbit reticulocyte lysate, luciferase refolding luminescence, 3 h; inhibition, % at 5.9 µM; 64% of 2,300 active; in the data active means inhibition above about 18%;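 further: 0% = vehicle wells and 100% = reference inhibitor wells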
luciferase ctr – blocks native firefly luciferase in HSP90 counter-screen; shares compounds with HSP90 refold inh; purified native firefly luciferase, luminescence; inhibition, % at 5.9 µM; 48% of 2,300 active; AID 1847;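 active means inhibition above the mean inhibition of all tested sample wells plus 3 SD, cut at about 10% in these data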;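 further: 0% = DMSO with luciferase and 100% = wells lacking luciferase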
SENP8 confirm – confirmation of human SENP8 protease inhibitors | shares compounds with SENP7 inh | AID 488912 | inhibition, % at 12.5 µM | Recombinant SENP8, Z-RLRGG-aminoluciferin luminescence, 60 min | 40% of 6,200 active;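 active means mean inhibition across replicates above about 50%, limit read from the data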
SENP6 conf – confirmation of human SENP6 protease inhibitors; shares compounds with SENP7 inh; AID 488915; inhibition, % at 12.5 µM; recombinant SENP6, Z-RLRGG-aminoluciferin luminescence; 58% of 6,200 active
SENP7 confirm – confirmation of human SENP7 protease inhibitors | shares compounds with SENP7 inh | recombinant SENP7, Z-RLRGG-aminoluciferin luminescence, 40 min | 69% of 6,200 active | inhibition, % at 12.5 µM
Casp3 SENP sel – selectivity test for SENP inhibitors: human caspase-3 inhibition; shares compounds with SENP7 inh; purified caspase-3, Z-DEVD-aminoluciferin luminescence, 60 min; inhibition, % at 12.5 µM; 60% of 6,200 active; AID 488918;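 active means mean inhibition above about 50%, limit read from the data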;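 further: plate controls were enzyme with DMSO for no effect and wells without caspase-3 for full effect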
Luc interf – counter-screen for SENP inhibitors: luminescence interference; shares compounds with SENP7 inh; Pre-incubated SENP8/Z-RLRGG-aminoluciferin, luciferase luminescence interference; inhibition, % at 12.5 µM; 39% of 6,200 active; AID 488919;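 active means mean inhibition above about 50% when retested at one dose, limit read from the data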;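 further: plate controls were DMSO wells with completed reaction for no effect and substrate without enzyme for full effect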
* = called active by the depositor; . = not tested or not shown. An excerpt weighted towards active compounds, which were near 2.9% of everything screened.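 How the source made its calls, unless noted: active means mean inhibition above about 50% in the one-dose retest (limit read from the data); inactive means the rest.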

SMILES | SENP1 inh | SENP6 inh | HSP90 refold inh | SENP8 block-1 | SENP7 inh | SENP8 block-2 | HSP90 confirm | luciferase ctr | SENP8 confirm | SENP6 conf | SENP7 confirm | Casp3 SENP sel | Luc interf
COc1ccc(C(=O)NN/C(C)=C/C(=O)c2ccccc2)cc1 | 1 | -15 | 1 | 3 | 8 | 11 | . | . | . | . | . | . | .
C/C(=N\NC(=O)c1ccncc1)c1cccs1 | 1 | -8 | 1 | -4 | 4 | 8 | . | . | . | . | . | . | .
CCOc1ccc(-c2cnc3ccccc3n2)cc1 | -3 | 96* | 42* | 93* | 98* | -441 | 86* | 80* | 8 | 61* | 79* | 88* | 58*
CCN(CC)c1ccc(/C=N/NC(=O)c2ccoc2C)cc1 | -20 | 97* | 31* | 95* | 101* | -437 | 59* | 54* | 97* | 100* | 103* | 98* | 83*
C/C(=N\NC(=O)c1cccs1)c1ccc2ccccc2c1 | 2 | -11 | -3 | -9 | -5 | -2 | . | . | . | . | . | . | .
Cc1[nH]n(-c2ccccc2)c(=O)c1N=Nc1cccc(C(=O)O)c1 | 3 | 56* | 23* | -9 | 0 | 49* | 66* | 78* | 30 | 22 | 59* | 5 | 28
CC(=O)Nc1cccc(-c2csc(Nc3ccccn3)n2)c1 | 3 | 84* | 19* | 79* | 92* | 4 | 9 | -10 | 88* | 87* | 98* | 68* | 88*
COc1cccc(NC(=O)CN(C)C(=O)c2c(C)noc2C)c1 | 2 | 15 | . | 6 | 3 | 20 | . | . | . | . | . | . | .
Cc1ccsc1/C=N/Nc1cccc(C(=O)O)c1 | -13 | 98* | 65* | 97* | 100* | -40 | 94* | 92* | 98* | 99* | 102* | 97* | 98*
CCOC(=O)C1CCN(C(=O)c2ccc3c(c2)C(=O)N(c2ccccc2C)C3=O)CC1 | 1 | -8 | . | 3 | -5 | 9 | . | . | . | . | . | . | .
COc1ccccc1-c1csc(C(O)c2cccc(Cl)c2)n1 (centres undefined) | 2 | . | . | . | . | 21 | . | . | . | . | . | . | .
COc1ccc(-c2cc3nc4n(c(=O)c3s2)CCC4)cc1 | 0 | 95* | 30* | 91* | 96* | -337 | 80* | 68* | 12 | 62* | 81* | 76* | 12
CC(C)(C)c1ccc(C(=O)NCCOc2ccccc2F)cc1 | 1 | 74* | 63* | 59* | 72* | 14 | 80* | 78* | 5 | 69* | 90* | 52* | 47
COc1ccccc1S(=O)(=O)Nc1cccc(S(=O)(=O)N2CCCC2)c1 | 2 | -5 | . | -4 | 1 | 14 | . | . | . | . | . | . | .
C=Cc1ccc(Cn2c(C)c(C(=O)NCCC#N)sc2=O)cc1 | -3 | . | . | . | . | 6 | . | . | . | . | . | . | .
COc1ccccc1-c1nc(-c2ccccn2)no1 | 1 | 96* | 47* | 93* | 99* | -16 | 78* | 65* | 12 | 99* | 102* | 99* | 97*
Cc1noc(C)c1COc1ccc(C(=O)N2CCN(S(=O)(=O)c3cccc(F)c3)CC2)cc1 | 0 | -2 | . | -1 | -7 | 18 | . | . | . | . | . | . | .
COc1cccc(/C=C/C(=O)OCC(=O)NC2CCCCCC2)c1 | 2 | . | . | . | . | -376 | . | . | . | . | . | . | .
CN(C(=O)c1cccc(S(=O)(=O)N2CCCC2)c1)C1CCCCC1 | 4 | -9 | . | 1 | 12 | 6 | . | . | . | . | . | . | .
CC(C)c1ccc(-c2nc3ccccc3s2)cc1 | 1 | 98* | 84* | 98* | 100* | -7 | 98* | 94* | 98* | 100* | 102* | 97* | 97*
c1ccc(OCCSc2nnc3sc4ccccc4n23)cc1 | 1 | 80* | 45* | 68* | 16 | 14 | 76* | 74* | -5 | 68* | 88* | 78* | 75*
C=CCNc1ncnc2c1ncn2[C@H]1CN(Cc2ccccc2)C[C@@H](COC(C)=O)O1 | -7 | . | . | . | . | 4 | . | . | . | . | . | . | .
Cc1ccc(NC(=O)Nc2ccc3c(c2)CCC3)c(C)c1 | 1 | 12 | -1 | -13 | -12 | 5 | . | . | . | . | . | . | .
O=C(O)c1ccc(N/N=C/c2ccc(OC(=O)c3ccccc3Cl)cc2)cc1 | -2 | 91* | 36* | 90* | 47 | -22 | 88* | 7 | 76* | 96* | 98* | 45 | 7
O=C(OCC(=O)N1CCCCCC1)c1cccc(Cl)c1 | -2 | -2 | . | -2 | 5 | 17 | . | . | . | . | . | . | .
SMILES | SENP1 inh | SENP6 inh | HSP90 refold inh | SENP8 block-1 | SENP7 inh | SENP8 block-2 | HSP90 confirm | luciferase ctr | SENP8 confirm | SENP6 conf | SENP7 confirm | Casp3 SENP sel | Luc interf
COc1cccc(N/C=C/C(=O)c2ccc(C)cc2)c1 | -65 | 91* | 19* | 95* | 96* | -174 | 34* | 28* | 96* | 98* | 101* | 94* | 93*
O=C(O)c1ccc(N/N=C/c2ccc(-c3ccccc3Cl)o2)cc1 | -49 | 98* | 53* | 97* | 88* | -429 | 60* | 46* | 99* | 100* | 103* | 66* | 97*
O=c1c2c(nc3cc(-c4ccc(F)cc4)[nH]n13)CCCC2 | -1 | 54* | 18* | 38 | 55* | -71 | 44* | 29* | -2 | 8 | 22 | 37 | 5
O=C1C=C(c2ccc(Cl)c(C(F)(F)F)c2)C[C@@H](c2ccc3c(c2)OCO3)C1 | 0 | -10 | . | 1 | -15 | -18 | . | . | . | . | . | . | .
C(=C\c1nc2ccccc2[nH]1)/c1ccccc1 | -1 | 94* | 31* | 97* | 100* | -261 | 54* | 48* | 98* | 99* | 103* | 98* | 92*
COc1cc(/C=C/C(=O)OCC(=O)NCCc2ccc(F)cc2)ccc1OC(F)F | 1 | 3 | . | 0 | 1 | -28 | . | . | . | . | . | . | .
COc1cc(/C=C2/SC(=S)N(Cc3ccccc3)C2=O)ccc1O | -29 | 49 | -4 | 0 | 4 | 29 | . | . | . | . | . | . | .
